Compounds with a hit are over-represented: about 3.5% of the library has one in this group of screens.
MrgX1 PAM: positive allosteric modulators of MrgX1, primary screen, HEK293 cells, Fluo-4 calcium flux; Mas-related G-protein coupled receptor member X1 (Homo sapiens), Q96LB2; B-score at 10 µM; FDSS; stronger effect = higher value; 310,000 compounds, 0.63% hits;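 active = plate-corrected calcium response at least 3 library SD above typical, normal starting fluorescence, not activating the receptor alone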;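 note: compound read alongside a low EC10 to EC30 dose of BAM8-22 agonist; peak minus trough fluorescence over baseline measured at the second addition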
Target sequence (Q96LB2 whole entry, looked up): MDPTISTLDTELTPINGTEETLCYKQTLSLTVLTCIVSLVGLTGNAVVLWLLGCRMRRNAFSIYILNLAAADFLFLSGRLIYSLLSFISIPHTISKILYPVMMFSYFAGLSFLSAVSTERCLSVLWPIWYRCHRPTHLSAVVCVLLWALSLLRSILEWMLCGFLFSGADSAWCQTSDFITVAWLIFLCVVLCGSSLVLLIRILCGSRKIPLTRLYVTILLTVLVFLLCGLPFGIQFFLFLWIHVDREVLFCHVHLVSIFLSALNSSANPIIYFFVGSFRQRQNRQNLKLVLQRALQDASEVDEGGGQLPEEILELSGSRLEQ
RGS4 block: RGS4 inhibitors, primary screen, cell-based, HEK293 M3R inducible RGS4, calcium flux. Regulator of G-protein signaling 4 (Homo sapiens), P49798. Fluo-4 calcium flux; stronger effect = higher value; triggered by carbachol at its EC20. B-score at 10 µM. 310,000 compounds, 0.45% hits;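 active = B-score, a plate-corrected calcium signal, over three deviations above library mean, with baseline fluorescence within five deviations of library mean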;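 note: RGS4 expression induced by doxycycline in cells with stable M3 receptor; B-score is computed from the integrated fluorescence ratio over baseline after carbachol; higher B-score means a larger calcium signal and so more RGS4 inhibition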
Target sequence (P49798 whole entry, looked up): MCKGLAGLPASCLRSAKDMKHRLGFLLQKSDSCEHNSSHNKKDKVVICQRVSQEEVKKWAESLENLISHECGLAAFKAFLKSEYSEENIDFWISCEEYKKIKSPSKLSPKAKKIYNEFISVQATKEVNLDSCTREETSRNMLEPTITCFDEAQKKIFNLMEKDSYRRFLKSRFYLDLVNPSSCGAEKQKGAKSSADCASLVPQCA
MrgX1 antagonist: antagonists of human MrgX1 receptor, primary screen, HEK293 cells, Fluo-4 calcium flux. B-score at 10 µM. AID 588676, 2011. Mas-related G-protein coupled receptor member X1 (Homo sapiens), Q96LB2. 310,000 compounds, 1.3% hits. BAM8-22 antagonism; stronger effect = lower value;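 active = calcium-response B-score plate-corrected more than 3 library SD below zero, starting fluorescence within 5 deviations, no agonist response on first addition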;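 note: peak minus trough fluorescence over baseline after final BAM8-22 challenge near maximal dose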
RGS4 act: RGS4 potentiators or activators, primary screen, cell-based, HEK293 M3R inducible RGS4, calcium flux; carbachol calcium flux Fluo4; stronger effect = lower value; AID 463111, 2010; B-score at 10 µM; 310,000 compounds, 0.92% hits;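 active = B-score of the integrated calcium signal more than 4 SD below the library mean, with starting fluorescence not abnormally high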;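 note: negative B-score means reduced calcium response which marks RGS4 activation or potentiation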
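test system = M3R-expressing HEK293 line, RGS4 induced by doxycycline | probe or stimulus = carbachol at ECmax as muscarinic agonist stimulus | timing = dye loading 30 min 37 °C, buffer rest 30 min RT | signal = calcium dye Fluo4 fluorescence | evaluation = B score from integrated fluorescence ratio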
MrgX1 ag: agonists of human MrgX1 receptor, primary screen, HEK293 cells, Fluo-4 calcium flux; Mas-related G-protein coupled receptor member X1 (Homo sapiens), Q96LB2; Fluo-4 calcium fluorescence, agonist mode; stronger effect = higher value; B-score at 10 µM; 310,000 compounds, 0.44% hits;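 active = calcium response B-score plate-corrected fluorescence ratio at least 3 library SD, with starting fluorescence B-score inside 5 SD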
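System – MrgX1-expressing HEK293 cells · Incubation – cells plated overnight, dye loaded 0.5 h 37 °C, 0.5 h room temperature · Technique – kinetic Fluo-4 NW fluorescence of intracellular calcium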
MrgX1 ant reconf: MrgX1 receptor antagonists, duplicate retest, confirmation, HEK293 cells, Fluo-4 calcium flux; shares compounds with MrgX1 antagonist; BAM8-22 calcium flux; stronger effect = lower value; remaining BAM8-22 calcium response % of control (stronger effect = lower value), % at 10 µM; 2,300 compounds, 19% hits; AID 602420, 2012;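 active = remaining agonist calcium response no higher than 100% minus 3 SD of agonist-only control wells, with starting fluorescence near control levels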;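 note: agonist BAM8-22 given at a near maximal EC90 to ECmax level; peak minus minimum fluorescence divided by baseline after agonist addition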
HEK293 Ca flux: nonspecific calcium signal in parental HEK293, confirmation, counter-screen for MrgX1 antagonist project, parental HEK293 cells, Fluo-4 calcium flux; fluorescence ratio F(max-min)/F0 at 10 µM; shares compounds with MrgX1 antagonist; AID 624111, 2012; Fluo-4 calcium fluorescence, FDSS; 4,000 compounds, 2% hits;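 active = duplicate-averaged calcium fluorescence ratio at least three times the standard deviation of buffer wells, a nonspecific response in parental cells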
HEK293 Ca counter: calcium response in parental HEK293 cells, primary screen, counter-screen for MrgX1 allosteric activator project, cell-based, Fluo-4 calcium flux, duplicate; Fluo-4 fluorescence ratio; stronger effect = higher value; 4,000 compounds, 0.4% hits; AID 624114, 2012; fluorescence ratio F(max-min)/F0 at 10 µM; shares compounds with MrgX1 antagonist;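 active = calcium fluorescence ratio, averaged over duplicates, at least 3 SD of the buffer-well ratio, meaning a nonspecific response in receptor-free cells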;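 note: untransfected parental HEK293 lacking MrgX1 used as counterscreen for MrgX1 allosteric activators; fluorescence change taken during the second addition on a kinetic imager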
HEK293 Ca cntr2: calcium response in parental HEK293 cells, primary screen, counter-screen for MrgX1 agonist project, cell-based, Fluo-4 calcium flux, duplicate, agonist mode; shares compounds with MrgX1 antagonist; Fluo-4 calcium fluorescence (FDSS); stronger effect = higher value; fluorescence ratio F(max-min)/F0 at 10 µM; 4,000 compounds, 8.7% hits; AID 624115, 2012;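 active = calcium fluorescence ratio at least three times the spread of buffer wells, meaning a non-specific response in parental cells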
* marks the source's active call; other numbers are inactive results.

`CN1[C@@H]2CC[C@H]1CC(OC1c3ccccc3CCc3ccccc31)C2` (some centres not stated) gave MrgX1 PAM inactive, MrgX1 antagonist inactive and MrgX1 ag inactive.
COc1ccc(C2=NS(=O)(=O)N(C)C(C(=O)N3CCC4(CC3)OCCO4)=C2)cc1OC was read as MrgX1 PAM inactive, RGS4 block inactive, MrgX1 antagonist inactive, RGS4 act inactive and MrgX1 ag inactive.
Screening O=C(c1ccc(F)cc1)C(Cc1ccccc1)N1CCCCC1 (configuration not stated) returned MrgX1 PAM inactive, RGS4 block inactive, MrgX1 antagonist inactive, RGS4 act inactive and MrgX1 ag inactive.
Screening COc1cccc(-n2c(/C=C/c3ccc(O)c(O)c3)nc3ccccc3c2=O)c1 returned MrgX1 PAM inactive, RGS4 block inactive, MrgX1 antagonist -5.7*, RGS4 act inactive, MrgX1 ag inactive, MrgX1 ant reconf inactive, HEK293 Ca flux inactive, HEK293 Ca counter inactive and HEK293 Ca cntr2 inactive.
For COC(=O)C1=C(c2ccccc2)C[C@@H]2CC[C@H]1N2C(=O)NCC1CC1 the results were MrgX1 PAM inactive, RGS4 block inactive, MrgX1 antagonist -4.8*, RGS4 act inactive, MrgX1 ag inactive, MrgX1 ant reconf inactive, HEK293 Ca flux inactive, HEK293 Ca counter inactive and HEK293 Ca cntr2 inactive.
`C=CCN1C(=O)NC(=O)C(Cc2ccc(OC)c(OC)c2)C1=O` (configuration not stated) gave MrgX1 PAM inactive, RGS4 block inactive, MrgX1 antagonist -4.8*, RGS4 act inactive, MrgX1 ag inactive, MrgX1 ant reconf inactive, HEK293 Ca flux inactive, HEK293 Ca counter inactive and HEK293 Ca cntr2 inactive.
For Cc1ccccc1-n1c(O)c(/C=C2/C(c3ccccc3)=Nc3ccccc32)c(=O)[nH]c1=O the results were MrgX1 PAM inactive, RGS4 block inactive, MrgX1 antagonist inactive, RGS4 act inactive and MrgX1 ag inactive.
O=C(CN1CC(c2ccccc2)CC1=O)Nc1ccc(F)cc1 (configuration not stated) was read as MrgX1 PAM inactive, RGS4 block inactive, MrgX1 antagonist -10*, RGS4 act inactive, MrgX1 ag inactive, MrgX1 ant reconf inactive, HEK293 Ca flux inactive, HEK293 Ca counter inactive and HEK293 Ca cntr2 inactive.
Screening COc1ccc(C(=O)c2nc3ccccc3n2C(C)C)cc1OC returned MrgX1 PAM inactive, RGS4 block inactive, MrgX1 antagonist inactive, RGS4 act inactive and MrgX1 ag inactive.
For COc1cc(N2C(=O)CC(=O)NC2=O)cc(OC)c1OC the results were MrgX1 PAM inactive, RGS4 block inactive, MrgX1 antagonist -5.1*, RGS4 act inactive, MrgX1 ag inactive, MrgX1 ant reconf 82%*, HEK293 Ca flux inactive, HEK293 Ca counter inactive and HEK293 Ca cntr2 inactive.
C=CCOC(=O)C1=C(C)OC(N)=C(C#N)[C@@]12C(=O)N(CC(N)=O)c1ccccc12 was read as MrgX1 PAM inactive, RGS4 block inactive, MrgX1 antagonist -5.7*, RGS4 act inactive, MrgX1 ag inactive, MrgX1 ant reconf inactive, HEK293 Ca flux inactive, HEK293 Ca counter inactive and HEK293 Ca cntr2 inactive.
CC(=O)OC1CC[C@]2(C#N)[C@H]3CC[C@]4(C)[C@H](C5C=CC(=O)O5)CCC4(O)C3CCC2(O)C1 (some centres not stated) was read as MrgX1 PAM inactive, RGS4 block inactive, MrgX1 antagonist inactive, RGS4 act inactive and MrgX1 ag inactive.
Screening CN1CC2([N+](=O)[O-])CC=C(Cl)C([N+](=O)[O-])(C1)C2 (configuration not stated) returned MrgX1 PAM inactive, RGS4 block inactive, MrgX1 antagonist inactive, RGS4 act inactive and MrgX1 ag inactive.
`N=C1C(c2ccccc2)=C(O)CN1Cc1ccco1` gave MrgX1 PAM inactive, RGS4 block inactive, MrgX1 antagonist -5.7*, RGS4 act inactive, MrgX1 ag inactive, MrgX1 ant reconf inactive, HEK293 Ca flux inactive, HEK293 Ca counter inactive and HEK293 Ca cntr2 inactive.
Cc1cccn2c(=O)c3cc(C(=O)N4CCC5(CC4)OCCO5)n(C)c3nc12 was read as MrgX1 PAM inactive, RGS4 block inactive, MrgX1 antagonist -4.7*, RGS4 act inactive, MrgX1 ag inactive, MrgX1 ant reconf inactive, HEK293 Ca flux inactive, HEK293 Ca counter inactive and HEK293 Ca cntr2 inactive.
For CC(=O)NC(Cc1ccc(N(CCCl)CCCl)cc1)C(=O)NCC(=O)NCC(=O)O (configuration not stated) the results were MrgX1 PAM inactive, RGS4 block inactive, MrgX1 antagonist inactive, RGS4 act inactive and MrgX1 ag inactive.
`COc1ccc(-c2csc(NC(=O)COC(=O)Cc3ccccc3)n2)cc1OC` gave MrgX1 PAM inactive, RGS4 block inactive, MrgX1 antagonist inactive, RGS4 act inactive and MrgX1 ag inactive.
For CCCN1CCC[C@@H](c2cccc(O)c2)C1 the results were MrgX1 PAM inactive, MrgX1 antagonist -5.6*, MrgX1 ag inactive, MrgX1 ant reconf 80%*, HEK293 Ca flux inactive, HEK293 Ca counter inactive and HEK293 Ca cntr2 inactive.
Screening OCC[N+]12CCC(CC1)C(C(O)(c1ccccc1)c1ccccc1)C2 (configuration not stated) returned MrgX1 PAM inactive, RGS4 block inactive, MrgX1 antagonist inactive, RGS4 act inactive and MrgX1 ag inactive.
